Test results as given in ChEMBL document CHEMBL4387722.
pEC50, pIC50: −log10 of the molar value.

What was measured:
[1] = target: T1, Phosphotyrosine protein phosphatase (Mycobacterium tuberculosis, UniProt A0A045ISB3); experiment: Inhibition of Mycobacterium tuberculosis His-tagged PtpB expressed in Escherichia coli Rosetta 2 (DE3) using pNPP as substrate after 30 mins by spectrophotometric method
T1 sequence (A0A045ISB3 whole entry): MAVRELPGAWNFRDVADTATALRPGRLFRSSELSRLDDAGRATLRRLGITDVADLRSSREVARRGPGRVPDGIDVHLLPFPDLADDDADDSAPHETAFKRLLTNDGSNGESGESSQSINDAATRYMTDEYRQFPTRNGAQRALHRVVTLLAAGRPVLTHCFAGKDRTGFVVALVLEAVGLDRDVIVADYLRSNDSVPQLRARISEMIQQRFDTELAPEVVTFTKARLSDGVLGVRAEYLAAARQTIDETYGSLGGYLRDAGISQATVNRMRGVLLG

[2] = target: T2, Tyrosine-protein phosphatase non-receptor type 1 (Homo sapiens, UniProt P18031); experiment: Inhibition of human PTPN1 expressed in Escherichia coli Rosetta 2 (DE3) using pNPP as substrate after 45 mins by spectrophotometric method
T2 sequence (P18031 whole entry): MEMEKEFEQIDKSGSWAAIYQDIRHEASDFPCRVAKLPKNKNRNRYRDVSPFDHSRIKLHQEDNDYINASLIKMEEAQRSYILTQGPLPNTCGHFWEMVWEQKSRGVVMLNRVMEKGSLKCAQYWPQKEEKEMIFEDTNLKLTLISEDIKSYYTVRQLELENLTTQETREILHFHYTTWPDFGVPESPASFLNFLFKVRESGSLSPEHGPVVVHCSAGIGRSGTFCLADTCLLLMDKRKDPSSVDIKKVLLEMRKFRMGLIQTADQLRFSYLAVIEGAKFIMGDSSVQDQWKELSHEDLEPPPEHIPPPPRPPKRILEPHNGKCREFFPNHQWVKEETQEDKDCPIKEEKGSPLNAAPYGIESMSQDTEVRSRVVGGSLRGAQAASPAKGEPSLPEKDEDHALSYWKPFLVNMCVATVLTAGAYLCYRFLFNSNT

[3] = target: T3, Tyrosine-protein phosphatase non-receptor type 2 (Homo sapiens, UniProt P17706); experiment: Inhibition of human PTPN2 expressed in Escherichia coli Rosetta 2 (DE3) using pNPP as substrate after 45 mins by spectrophotometric method
T3 sequence (P17706 whole entry): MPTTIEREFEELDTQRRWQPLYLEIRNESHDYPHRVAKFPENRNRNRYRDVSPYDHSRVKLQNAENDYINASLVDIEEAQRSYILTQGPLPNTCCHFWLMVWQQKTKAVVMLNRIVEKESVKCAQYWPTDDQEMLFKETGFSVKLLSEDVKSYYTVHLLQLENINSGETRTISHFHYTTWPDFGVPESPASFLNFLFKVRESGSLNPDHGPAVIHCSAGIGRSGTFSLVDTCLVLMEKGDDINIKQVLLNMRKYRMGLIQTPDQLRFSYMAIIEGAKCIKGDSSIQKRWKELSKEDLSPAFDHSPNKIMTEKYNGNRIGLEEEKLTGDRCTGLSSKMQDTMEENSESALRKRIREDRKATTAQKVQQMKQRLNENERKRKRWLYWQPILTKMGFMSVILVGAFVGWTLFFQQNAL

[4] = target: T4, Tyrosine-protein phosphatase non-receptor type 5 (Homo sapiens, UniProt P54829); experiment: Inhibition of human PTPN5 expressed in Escherichia coli Rosetta 2 (DE3) using pNPP as substrate after 45 mins by spectrophotometric method
T4 sequence (P54829 whole entry): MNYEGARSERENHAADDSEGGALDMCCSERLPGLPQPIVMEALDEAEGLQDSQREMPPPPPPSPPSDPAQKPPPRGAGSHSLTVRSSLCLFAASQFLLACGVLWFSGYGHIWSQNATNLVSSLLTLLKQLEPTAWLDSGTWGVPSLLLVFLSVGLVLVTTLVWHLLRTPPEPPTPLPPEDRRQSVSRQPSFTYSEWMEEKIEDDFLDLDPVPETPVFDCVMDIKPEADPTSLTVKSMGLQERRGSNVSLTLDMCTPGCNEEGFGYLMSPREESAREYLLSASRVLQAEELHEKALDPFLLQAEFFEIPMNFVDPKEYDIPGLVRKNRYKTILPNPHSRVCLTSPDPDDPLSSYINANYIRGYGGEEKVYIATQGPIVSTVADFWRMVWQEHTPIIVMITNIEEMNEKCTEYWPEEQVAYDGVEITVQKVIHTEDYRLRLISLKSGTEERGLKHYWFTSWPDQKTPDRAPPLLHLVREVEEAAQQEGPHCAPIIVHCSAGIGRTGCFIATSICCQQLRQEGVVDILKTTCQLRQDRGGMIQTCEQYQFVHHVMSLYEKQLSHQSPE

[5] = system: Mycobacterium tuberculosis; experiment: Antitubercular activity against Mycobacterium tuberculosis H37Rv after 5 days at 200 uM relative to control; type: functional; conditions: 120 h
Outline: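 M. tuberculosis grown in liquid culture with compound at a fixed 200 μM for 5 days. Growth inhibition expressed as percent of control.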

[6] = Inhibition of refolded rhodanese (unknown origin) preincubated with Escherichia coli GroEL/GroES for 60 mins by measuring rhodanese enzyme activity followed by compound addition by Fe(SCN)3 dye based spectrometric analysis; design: species or system Homo sapiens
[7] = target: T5, Malate dehydrogenase, mitochondrial (Sus scrofa, UniProt P00346); experiment: Inhibition of refolded pig heart mitochondrial MDH preincubated with Escherichia coli GroEL/GroES for 45 mins using sodium mesoxalate as substrate followed by compound addition and measured after 20 to 30 mins by spectrometric analysis
T5 sequence (P00346 whole entry): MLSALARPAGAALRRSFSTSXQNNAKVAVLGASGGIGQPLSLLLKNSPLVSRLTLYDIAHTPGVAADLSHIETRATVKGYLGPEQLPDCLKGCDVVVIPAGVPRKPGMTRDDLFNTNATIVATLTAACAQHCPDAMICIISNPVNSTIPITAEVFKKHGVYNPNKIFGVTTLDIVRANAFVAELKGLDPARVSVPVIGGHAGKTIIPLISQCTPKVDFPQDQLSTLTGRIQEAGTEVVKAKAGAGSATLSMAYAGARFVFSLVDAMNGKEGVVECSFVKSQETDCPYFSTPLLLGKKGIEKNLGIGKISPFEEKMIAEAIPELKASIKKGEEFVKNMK

E. coli GroEL/ES [8] = target: T6, E. coli GroEL/ES (Escherichia coli, UniProt P0A6F5); experiment: Inhibition of Escherichia coli GroEL expressed in Escherichia coli DH5alpha/Escherichia coli GroES expressed in Escherichia coli BL21 (DE3) assessed as reduction in GroEL/GroES-mediated denatured rhodanese refolding by measuring rhodanese enzyme activity after 45 mins by Fe(SCN)3 dye based spectrometric analysis
T6 sequence (P0A6F5 whole entry, looked up): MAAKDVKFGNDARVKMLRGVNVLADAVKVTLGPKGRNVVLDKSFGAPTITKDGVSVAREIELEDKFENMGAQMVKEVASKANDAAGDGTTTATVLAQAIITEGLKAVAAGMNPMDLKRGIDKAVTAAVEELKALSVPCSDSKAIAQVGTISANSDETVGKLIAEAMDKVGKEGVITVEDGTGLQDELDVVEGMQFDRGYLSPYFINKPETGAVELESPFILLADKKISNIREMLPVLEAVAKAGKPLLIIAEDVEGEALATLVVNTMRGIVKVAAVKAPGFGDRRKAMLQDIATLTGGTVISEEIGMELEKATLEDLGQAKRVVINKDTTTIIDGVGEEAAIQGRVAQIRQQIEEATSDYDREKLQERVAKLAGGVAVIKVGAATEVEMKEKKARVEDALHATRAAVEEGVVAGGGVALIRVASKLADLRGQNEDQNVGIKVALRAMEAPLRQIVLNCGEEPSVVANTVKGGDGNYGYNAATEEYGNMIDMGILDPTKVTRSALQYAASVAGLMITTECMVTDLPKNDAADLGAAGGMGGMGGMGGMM

E. coli GroEL/ES [9] = target: T6, E. coli GroEL/ES; experiment: Inhibition of Escherichia coli GroEL expressed in Escherichia coliDH5alpha/Escherichia coli GroES expressed in Escherichia coli BL21 (DE3) assessed as reduction in GroEL/GroES-mediated denatured pig heart mitochondrial MDH refolding by measuring MDH enzyme activity using sodium mesoxalate as substrate after 20 to 40 mins by spectrometric analysis
HSP60/HSP10 = HSP60/HSP10 (Homo sapiens, UniProt P10809); experiment: Inhibition of human HSP60 expressed in Escherichia coli Rosetta 2(DE3)/human HSP10 expressed in Escherichia coli Rosetta 2(DE3) pLysS cells assessed as reduction in HSP60/HSP10-mediated denatured pig heart mitochondrial MDH refolding by measuring MDH enzyme activity using sodium mesoxalate as substrate after 40 to 60 mins by spectrometric analysis
HSP60/HSP10, sequence (P10809 whole entry): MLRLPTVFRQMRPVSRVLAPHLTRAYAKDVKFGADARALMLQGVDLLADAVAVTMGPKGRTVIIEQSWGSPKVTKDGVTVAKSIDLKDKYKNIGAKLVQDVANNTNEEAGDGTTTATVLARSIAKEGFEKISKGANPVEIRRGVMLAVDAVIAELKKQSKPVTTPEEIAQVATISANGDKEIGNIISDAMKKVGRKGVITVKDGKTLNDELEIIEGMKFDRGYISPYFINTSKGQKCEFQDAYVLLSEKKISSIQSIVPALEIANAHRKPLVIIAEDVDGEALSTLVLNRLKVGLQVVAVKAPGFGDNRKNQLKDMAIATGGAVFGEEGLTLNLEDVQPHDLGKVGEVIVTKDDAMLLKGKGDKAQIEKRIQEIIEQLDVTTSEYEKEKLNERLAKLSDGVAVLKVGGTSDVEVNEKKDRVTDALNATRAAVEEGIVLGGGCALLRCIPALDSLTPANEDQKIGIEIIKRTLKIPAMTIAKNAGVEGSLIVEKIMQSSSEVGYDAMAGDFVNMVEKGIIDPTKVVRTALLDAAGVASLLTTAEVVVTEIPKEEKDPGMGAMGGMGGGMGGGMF
HSP60/HSP10, sequence (P61604 whole entry, further chain): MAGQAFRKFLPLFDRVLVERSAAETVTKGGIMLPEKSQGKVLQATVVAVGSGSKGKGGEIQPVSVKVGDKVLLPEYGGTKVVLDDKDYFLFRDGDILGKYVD

[10] = Cytotoxicity against human THLE3 cells assessed as reduction in cell viability after 48 hrs by Alamar blue assay; type: cell-based
Outline: (§1)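 Alamar Blue viability read-out. Human liver (THLE-3) and kidney (HEK 293) cells incubated with compound for 48 h. Tested in dose-response to derive CC50.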

[11] = Cytotoxicity against human HEK293 cells assessed as reduction in cell viability after 48 hrs by Alamar blue assay; type: cell-based; outline: as §1
[12] = system: Mycobacterium tuberculosis; experiment: Antitubercular activity against Mycobacterium tuberculosis H37Rv after 5 days; type: functional, organism-based; conditions: 120 h

| Compound | pIC50 [1] | pIC50 [2] | pIC50 [3] | pIC50 [4] | inhibition at 200 µM [5] [%] | pIC50 [6] | pIC50 [7] | pIC50 (E. coli GroEL/ES [8]) | pIC50 (E. coli GroEL/ES [9]) | pIC50 (HSP60/HSP10) | CC50 at 48 h [10] [µM] | CC50 at 48 h [11] [µM] | pEC50 [12] |
| --- | --- | --- | --- | --- | --- | --- | --- | --- | --- | --- | --- | --- | --- |
| O=S(=O)(Nc1ccc(-c2nc3ccccc3o2)cc1)c1ccc(Cl)c(Cl)c1 | 4.60 | 4.54 | 4.48 | 4.52 | 37 | < 4.00 | < 4.20 | 3.98 | 4.37 | 4.60 | 84 | > 100 |  |
| O=S(=O)(Nc1ccc2oc(-c3ccccc3)nc2c1)c1ccccc1C(F)(F)F | 4.24 | 4.36 | 4.26 | 4.43 | 45 | < 4.00 | < 4.20 | 3.79 | 4.04 | < 4.00 | 59 | 80 |  |
| O=S(=O)(Nc1ccc2oc(-c3ccccc3)nc2c1)c1ccc(Cl)c(C(F)(F)F)c1 | 4.40 | 4.40 | 4.47 | 4.55 | 0 | < 4.00 | < 4.20 | 3.88 | 4.04 | < 4.00 | 47 | 66 |  |
| Cc1ccc(S(=O)(=O)Nc2ccc(-c3nc4ccccc4o3)cc2)cc1 | 4.28 | 4.38 | 4.31 | 4.35 | 28 | < 4.00 | < 4.20 | 3.80 | < 4.00 | < 4.00 | 82 | 88 |  |
| O=S(=O)(Nc1ccc(-c2nc3ccccc3o2)cc1)c1ccc(Cl)cc1 | 4.34 | 4.37 | 4.38 | 4.44 | 7 | < 4.00 | < 4.20 | 3.82 | < 4.00 | 4.21 | 81 | > 100 |  |
| O=S(=O)(Nc1ccc2oc(-c3ccccc3)nc2c1)c1ccccc1Cl | 4.30 | 4.40 | 4.38 | 4.46 | 13 | < 4.00 | < 4.20 | 3.99 | 4.05 | < 4.00 | 43 | 73 |  |
| O=S(=O)(Nc1ccc(-c2nc3ccccc3o2)cc1)c1cccc(O)c1 | 4.10 | < 4.00 | < 4.00 | 4.08 | 61 | < 4.00 | < 4.20 |  |  | 4.21 | 97 | > 100 | 3.72 |
| O=S(=O)(Nc1ccc2oc(-c3ccccc3)nc2c1)c1ccc(Cl)c(Cl)c1 | 4.48 | 4.46 | 4.48 | 4.60 | 22 | < 4.00 | < 4.20 | 3.82 | 4.10 | < 4.00 | 55 | 71 |  |
| O=S(=O)(Nc1ccc(-c2nc3ccccc3o2)cc1)c1ccc(O)cc1 | 4.03 | 4.15 | < 4.00 | 4.09 | 77 | < 4.00 | < 4.20 |  |  | 4.11 | > 100 | > 100 | < 3.70 |
| COc1ccc(S(=O)(=O)Nc2ccc(-c3nc4ccccc4o3)cc2)cc1 | 4.21 | 4.38 | 4.28 | 4.35 | 72 | < 4.00 | < 4.20 |  |  | < 4.00 | 86 | > 100 | 3.75 |
| COc1ccc(S(=O)(=O)Nc2ccc3oc(-c4ccccc4)nc3c2)cc1 | 4.14 | 4.34 | 4.30 | 4.43 | 75 | < 4.00 | < 4.20 |  |  | < 4.00 | 53 | 91 | 3.78 |
| Cc1cccc(S(=O)(=O)Nc2ccc3oc(-c4ccccc4)nc3c2)c1 | 4.20 | 4.28 | 4.24 | 4.41 | 82 | < 4.00 | < 4.20 |  |  | < 4.00 | 38 | 69 | 3.79 |
| COc1cccc(S(=O)(=O)Nc2ccc(-c3nc4ccccc4o3)cc2)c1 | 4.17 | 4.29 | 4.17 | 4.32 | 74 | < 4.00 | < 4.20 |  |  | 4.10 | 84 | > 100 | 3.81 |
| Nc1ccccc1S(=O)(=O)Nc1ccc(-c2nc3cc(NS(=O)(=O)c4ccccc4N)ccc3o2)cc1 | 4.77 | 4.47 | 4.60 | 4.29 | 58 |  |  |  |  |  |  |  | < 3.70 |
| O=S(=O)(Nc1ccc2oc(-c3ccccc3)nc2c1)c1cccc(F)c1 | 4.03 | 4.15 | < 4.00 | 4.38 | 56 | < 4.00 | < 4.20 |  |  | < 4.00 | 41 | 68 | < 3.70 |
